# Wee1 stabilizer: Wee1 degradation inhibitors, primary screen, cell-based, HeLa, Wee1K328M-luciferase, luminescence. Wee1-like protein kinase (Homo sapiens), P30291. HeLa Luc-Wee1K328M stability; 100% = proteasome inhibitor MG132 effect. reporter increase, % at 5 µM. 220,000 compounds, 1.2% hits;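 active means activation above the mean of all tested compounds plus 3 SD, set per screening run, cut at about 8.8% in these data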;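 further: cells exposed to compound for 20 h before luminescence read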
# Target sequence (P30291 whole entry K328M): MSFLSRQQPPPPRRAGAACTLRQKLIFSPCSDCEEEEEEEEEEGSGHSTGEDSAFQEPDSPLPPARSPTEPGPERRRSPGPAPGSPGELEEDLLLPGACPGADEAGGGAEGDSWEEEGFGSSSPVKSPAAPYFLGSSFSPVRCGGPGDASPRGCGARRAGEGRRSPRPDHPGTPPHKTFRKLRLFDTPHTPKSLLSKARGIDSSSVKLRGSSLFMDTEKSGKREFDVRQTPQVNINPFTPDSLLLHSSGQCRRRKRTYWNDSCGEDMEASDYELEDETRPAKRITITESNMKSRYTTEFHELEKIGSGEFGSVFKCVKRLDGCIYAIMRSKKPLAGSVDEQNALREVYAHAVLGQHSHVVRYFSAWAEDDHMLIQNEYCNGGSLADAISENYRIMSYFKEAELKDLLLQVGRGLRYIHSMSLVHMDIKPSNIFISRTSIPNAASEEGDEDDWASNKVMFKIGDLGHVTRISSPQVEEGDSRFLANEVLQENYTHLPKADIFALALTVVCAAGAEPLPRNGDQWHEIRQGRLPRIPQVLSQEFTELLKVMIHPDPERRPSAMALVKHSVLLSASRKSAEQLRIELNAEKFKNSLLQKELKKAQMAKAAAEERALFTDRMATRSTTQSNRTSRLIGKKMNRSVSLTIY
# L major viab: Leishmania major promastigote growth inhibition, primary screen | Leishmania major promastigotes, resazurin fluorescence viability | inhibition, % at 10 µM | 200,000 compounds, 9% hits;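 further: promastigotes grown with compound for 44 hours at 28 °C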
# Arbovirus anti: antivirals against arbovirus infection, primary screen, cell-based, full library, 10K replicate subset; arbovirus infection cell-based antiviral screen; inhibition, % at 10 µM; 200,000 compounds, 0.37% hits; in the data active means inhibition above about 30%
# CHOP inh: inhibitors of CHOP promoter induction, primary screen, cell-based, unfolded protein response, luciferase reporter; CHO-K1 CHOP-promoter luciferase, tunicamycin-induced, 15-18 h; inhibition, % at 10 µM; 220,000 compounds, 3.8% hits;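 active means compounds that reduced the stress-induced luciferase reporter signal by more than about 70% of percent inhibition, limit read from the data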
# Rad51 HR inh: human RAD51 strand exchange inhibitors, primary screen, biochemical, fluorescence | AID 1385, 2008 | inhibition, % at 10 µM | hRad51 DNA strand exchange, fluorescence dequenching | DNA repair protein RAD51 homolog 1 (Homo sapiens), Q06609 | 200,000 compounds, 0.085% hits;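 active means inhibition above 40% at the single screening dose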
#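 Assay system: Human Rad51 nucleoprotein filaments preassembled on unlabelled ssDNA | Reagent: Donor/quencher-labelled 47-bp dsDNA substrate | Doses: One concentration, 10 µM final | Times: 37 °C 15-min filament assembly, 30-min compound preincubation, 15-min exchange | Technique: Fluorescein emission 520 nm, excitation 485 nm | Benchmarks: Plate control and blank wells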
# PKD1 inh: inhibitors of human PKD1 kinase, biochemical, fluorescence polarization | inhibition, % (test concentration not listed) | 200,000 compounds, 0.056% hits | PKD1 kinase fluorescence polarization assay | Serine/threonine-protein kinase D1 (Homo sapiens), Q15139
# CHOP confirm: retest of CHOP induction inhibitors, confirmation, cell-based | shares compounds with CHOP inh | CHO-CHOP promoter luciferase reporter, tunicamycin-induced, luminescence | inhibition, % at 10 µM | 2,100 compounds, 45% hits;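 active means mean of three repeat readings of reporter signal inhibition above a set limit, cut at about 70% in these data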
# Hits are given with their value; 0 = inactive; - = not tested or not shown. In the library only some 12% were active in any assay of this set; here they are far more common. Unless noted, no stated cut-off is given here; in the data, active means inhibition above about 50%; inactive means the rest.
SMILES,Wee1 stabilizer,L major viab,Arbovirus anti,CHOP inh,Rad51 HR inh,PKD1 inh,CHOP confirm
COc1ccc2oc(=O)c(-c3cn4ccc(C)cc4n3)cc2c1,0,0,0,97.1,0,0,0
CN1/C(=C/C(=O)c2nc(S(C)(=O)=O)ncc2Cl)C(C)(C)c2ccccc21,0,83,0,-,0,0,117
CC1=Nc2nc(N3CCCCC3)c(C#N)c3c4c(nc(c23)N1)N(c1ccc(C(C)C)cc1)C(=O)C4,0,58.7,0,107.8,0,0,82.9
O=C(NCc1nc(-c2ccc(C(F)(F)F)cc2)no1)Nc1cc(Cl)cc(Cl)c1,0,-,-,102.0,0,-,109.3
CCN(c1ccc(NC(=O)c2ccc(Cl)nc2)cc1)C(C)C,0,0,0,0,0,0,-
Cc1ccc(-c2n[nH]c(=S)n2/N=C/c2c(C)nn(-c3ccccc3)c2C)cc1,0,0,0,109,0,0,0
Cc1nc(NC(=O)/C=C/c2ccccc2)sc1C(=O)N(C)C,0,0,0,0,0,0,-
O=c1c(Br)c(Br)cnn1-c1ccccc1,0,100.5,0,106.0,0,0,118.0
CCC1C(c2ccccc2)N(C)C(c2ccccc2)CC1(O)c1ccccc1 (stereo unspecified),0,53,0,99,0,0,0
COc1ccc(NS(=O)(=O)c2ccc3oc4ccccc4c3c2)cn1,0,0,0,97,0,0,0
CNNC(=S)NC1CC2CC1C1C=CCC21 (stereo unspecified),0,-,-,0,0,-,-
COc1ccccc1Nc1nc(-c2sc(NC(=O)c3cccc(Cl)c3)nc2C)cs1,0,0,0,0,0,0,-
COc1ccc(C(=O)N=c2sc3c(C)ccc(OC)c3n2C)cc1,0,0,0,0,0,0,-
O=C(CCNS(=O)(=O)c1ccc(Cl)cc1)NCc1cccs1,0,0,0,0,0,0,-
Cc1cc[n+](C2=C([O-])c3ccccc3C(=O)/C2=N\S(=O)(=O)c2cccs2)cc1C,0,0,0,0,0,0,-
Cc1cccc(S(=O)(=O)C(C#N)c2nc3ccccc3nc2N2CCOCC2)c1 (stereo unspecified),0,0,0,0,0,0,-
CC(=O)NC(Nc1c(C)n(C)n(-c2ccccc2)c1=O)C(Cl)(Cl)Cl (stereo unspecified),0,0,0,0,-,0,-
CCN(CC)C(=O)c1sc(NC(=O)Cc2ccccc2)c(C#N)c1C,0,0,0,0,0,0,-
CC1=NN(c2ccccc2)C(=O)/C1=C\c1cc(C)n(-c2ccccc2)c1C,0,0,0,0,0,0,-
CCS(=O)(=O)c1ccc2c(c1)N(S(=O)(=O)c1ccc(Cl)cc1)CC(C(=O)O)O2 (stereo unspecified),0,0,0,0,0,0,-
Cc1cc(Nc2ccccc2)nc(-c2ccccc2O)n1,0,0,0,96.3,0,0,100.1
COc1cc(OC)cc(C(=O)N[C@H](C(=O)Nc2nc(-c3ccc(OC)c(OC)c3)cs2)C(C)C)c1,0,-,-,101,0,-,0
O=C(NNC(=O)c1ccc2nonc2c1)Nc1ccc(Cl)cc1,0,-,-,0,0,-,-
O=C(NCC1OCCc2ccccc21)c1ccc(NC(=O)c2ccc(Cl)cc2)cc1 (stereo unspecified),0,0,0,103,0,0,0
O=C(Nc1cc(S(=O)(=O)Nc2ccccc2Cl)ccc1O)c1sc2cc(Cl)ccc2c1Cl,0,0,0,0,0,0,-
SMILES,Wee1 stabilizer,L major viab,Arbovirus anti,CHOP inh,Rad51 HR inh,PKD1 inh,CHOP confirm
CCCCCC1CC(CC(=O)Nc2ccc([N+](=O)[O-])cc2)C(=O)O1 (stereo unspecified),0,0,0,101.2,-,0,103.5
CCN1CCN(C(=O)/C(C#N)=C/c2ccc(OC(F)F)cc2)CC1,0,0,0,0,0,0,-
COc1ccc(-c2cc(C(F)(F)F)nc(S(=O)(=O)CCCC(=O)Nc3cc(C)on3)n2)cc1OC,0,0,0,105.8,0,0,0
O=C(C#Cc1ccccc1)c1cccc([N+](=O)[O-])c1,0,0,0,107.0,0,0,0
C=C(C)COc1ccc(-c2[nH]ncc2-c2ccc(OC)c(OC)c2)c(O)c1,0,0,0,-,0,0,-
CC(=O)NNC(=S)NC(=O)c1ccccc1,0,0,0,0,0,0,-
O=C(Nc1cccc(S(=O)(=O)N2CCCC2)c1)c1cc(-c2ccccn2)nc2ccccc12,0,0,0,0,0,0,-
CCOc1ccc(Nc2ccc(N3C(=O)CCC3=O)cc2[N+](=O)[O-])cc1,0,0,0,0,0,0,-
S=c1[nH]cnc2sc(Nc3ccccc3)nc12,0,-,-,0,0,-,-
O=C(OC(C(=O)Nc1cccc(C(F)(F)F)c1)c1ccccc1)C1CCCCC1 (stereo unspecified),0,0,0,106.7,0,0,0
Cn1nc(-c2ccc(C(=O)Nc3ccc(F)cc3)cc2)c2ccccc2c1=O,0,0,0,100.6,0,0,0
Cn1ncc(Br)c1C(=O)NC12CC3CC(CC(C3)C1)C2,0,0,0,0,0,0,-
C/C=C/C=N/Nc1nc(-c2ccc([N+](=O)[O-])cc2)cs1,0,0,0,97.7,0,0,0
Cc1ccc(C)c(-n2c(SCC(=O)NC(C(=O)O)C(C)C)nnc2-c2cccc(Cl)c2)c1 (stereo unspecified),0,0,0,0,0,0,-
O=C(Nc1ccc(Oc2c(F)c(F)c(F)c(F)c2F)cc1)OC1CCN2Cc3ccccc3N=C12 (stereo unspecified),0,-,-,100.2,0,-,125.4
CCc1ccc(C(=O)C(C)OC(=O)C2COc3ccccc3O2)cc1 (stereo unspecified),0,0,0,0,0,0,-
Cc1ccc(C(C)C)c(OCC(=O)NN=C(CCl)CCl)c1,0,-,-,106,-,-,0
Cc1cc2nc(-c3ccc(SCC(=O)N4CCc5ccccc54)nc3)[nH]c2cc1C,0,86,0,107,0,0,0
C/C(=N\NC(=O)c1cccc(Cl)c1)c1cccc(NC(=O)c2ccco2)c1,0,0,0,0,0,0,-
Cc1cccc(-c2nnc(SCC(=O)C(C)(C)C)n2C)c1,0,-,-,0,0,-,-
CCC(=O)Nc1cccc(C(=O)/C=C/c2cccs2)c1,0,0,0,0,0,0,-
O=C(NC(=S)Nc1ccc(Cl)cc1)c1ccccc1,0,-,-,0,0,-,-
CC(C)Cn1c(=O)c2ccccc2c2ccccc2c1=O,0,0,0,103.3,0,0,0
Cc1cc(NC(=O)CSc2ccc(-c3nc4cc(C)c(C)cc4[nH]3)cn2)no1,0,0,0,104,0,0,0
CNC(=O)C1CC(=O)N(CCc2ccc(OC)cc2)C(=Nc2ccc(OC)cc2)S1 (stereo unspecified),0,0,0,0,0,0,-
COc1ccc(-c2c(C)oc3ccc(C)cc23)cc1,0,0,0,0,0,0,-
Cc1ccc(Nc2nc(N)nc(CN3CCN(c4ccccc4)CC3)n2)cc1Cl,0,0,0,103,0,0,75
CC(C)Cn1c(N)c(C(=O)COC(=O)CC23CC4CC(CC(C4)C2)C3)c(=O)n(C)c1=O,0,98,0,98,0,0,90
